Most compounds without a hit are left out; they make up all but 4.2% or so of the library.
UPR CHOP act = activators of apoptotic arm of unfolded protein response (CHOP); CHO-CHOP luciferase reporter, UPR activation, luminescence; percent of tunicamycin response over DMSO baseline; activation, % at 10 µM; actives 0.34% (n = 330,000); AID 449763;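 active = at 10 µM dose, activation of 40% or more, normalized to positive control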
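Assay system: CHO-CHOP cells, stable luciferase reporter of PERK-eIF2a-CHOP signalling / Buffer or medium: F12 plus 10% serum / Compound dosing: one dose, 10 µM in 0.5% DMSO / Times: 6 h compound treatment, 37 °C / Technique: luciferase luminescence / Read-out: % reporter activation, DMSO baseline versus tunicamycin full activation / Benchmarks: tunicamycin and DMSO controls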
CHOP inhibitor = inhibitors of CHOP induction in ER stress response | CHO-K1 CHOP-promoter luciferase, tunicamycin-induced, 15-18 h | inhibition, % at 10 µM | actives 3.8% (n = 220,000);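 active = compounds that reduced the stress-induced luciferase reporter signal by more than about 70% of percent inhibition, limit read from the data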
UPR XBP1 act = adaptive UPR (XBP1) activation | CHO-XBP1 luciferase reporter, IRE1-XBP1 UPR activation, luminescence; percent of tunicamycin response, DMSO as zero | activation, % at 20 µM | actives 0.33% (n = 330,000);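 active = versus positive control, 20 µM dose yields 30% or more activation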
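Material – CHO cell line with stable XBP1 luciferase reporter · Buffer or medium – F12 plus 10% FBS · Compound – single point, 20 µM final compound, 1% DMSO · Schedule – 16-18 h cell attachment at 37 °C, then 6 h compound exposure · Signal – Steady-Glo luminescence read · Benchmarks – high control tunicamycin 10 µg/mL final, low control DMSO vehicle only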
ANO1 block = inhibitors of mouse TMEM16A calcium-activated chloride channel; Q8BHY3; HEK293 TMEM16A/YFP iodide influx fluorescence, ionomycin; normalized B-score (activity score, 25-100; higher = stronger inhibition) at 10 µM; actives 1.2% (n = 310,000);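 active = ratio plate-corrected score three or more library SD toward inhibition, starting fluorescence score within five deviations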;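 also: score derived from kinetic fluorescence span divided by baseline fluorescence per well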
Target sequence (Q8BHY3 whole entry, looked up): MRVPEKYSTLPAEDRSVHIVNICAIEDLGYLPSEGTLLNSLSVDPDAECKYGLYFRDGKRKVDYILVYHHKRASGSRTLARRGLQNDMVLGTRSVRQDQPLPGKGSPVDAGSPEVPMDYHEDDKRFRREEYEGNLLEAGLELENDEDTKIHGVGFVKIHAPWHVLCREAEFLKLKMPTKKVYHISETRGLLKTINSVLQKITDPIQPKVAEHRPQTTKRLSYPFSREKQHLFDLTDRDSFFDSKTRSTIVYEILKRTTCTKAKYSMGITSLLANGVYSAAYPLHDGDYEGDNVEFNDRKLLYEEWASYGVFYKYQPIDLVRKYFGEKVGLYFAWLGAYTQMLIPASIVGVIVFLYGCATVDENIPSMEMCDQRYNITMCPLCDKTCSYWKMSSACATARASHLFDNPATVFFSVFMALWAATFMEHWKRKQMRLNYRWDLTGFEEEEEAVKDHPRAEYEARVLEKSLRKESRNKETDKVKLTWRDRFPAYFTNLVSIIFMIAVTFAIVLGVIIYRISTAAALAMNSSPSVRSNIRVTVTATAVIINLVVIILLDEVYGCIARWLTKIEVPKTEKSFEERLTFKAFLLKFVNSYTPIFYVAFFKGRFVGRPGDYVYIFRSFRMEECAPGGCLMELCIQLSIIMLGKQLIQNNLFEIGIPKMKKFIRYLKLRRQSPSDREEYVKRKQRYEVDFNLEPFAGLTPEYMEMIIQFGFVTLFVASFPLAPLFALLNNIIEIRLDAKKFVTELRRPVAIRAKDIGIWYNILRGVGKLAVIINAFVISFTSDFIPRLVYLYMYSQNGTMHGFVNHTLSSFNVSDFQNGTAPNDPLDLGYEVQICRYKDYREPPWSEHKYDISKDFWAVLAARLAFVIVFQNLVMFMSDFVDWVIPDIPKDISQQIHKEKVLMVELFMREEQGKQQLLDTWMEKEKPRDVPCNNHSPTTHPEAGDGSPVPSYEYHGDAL
ANO1 activ = activators or potentiators of mouse TMEM16A chloride channel; Q8BHY3; HEK293 TMEM16A/YFP-H148Q/I152L, iodide quench fluorescence; hits give low values; B-score at 10 µM; actives 0.3% (n = 340,000);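 active = fluorescence-ratio B-score plate-corrected deviation score at least 3 library SD below zero, with starting fluorescence score within 5 deviations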;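 also: channel opened by trigger with iodide after compound preincubation; score built on the fluorescence ratio of max minus min over baseline; more negative score means more quench and so TMEM16A activation or potentiation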
Lipid droplet = hepatic lipid droplet formation modulation; AML12 mouse hepatocytes, oleate lipid droplets, BODIPY imaging; inhibition, % at 6.5 µM; actives 0.4% (n = 240,000); AID 1656;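 active = lipid droplet intensity inhibited by at least 50%, with more than 500 cells counted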
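Test system: AML12 mouse liver cells; schedule: overnight exposure; technique: high-content imaging of BODIPY-stained droplets and DAPI nuclei; read-out: % inhibition of corrected integrated BODIPY droplet signal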
CHOP inh conf = confirmation of CHOP induction inhibitors. actives 45% (n = 2,100). shares compounds with CHOP inhibitor. inhibition, % at 10 µM. CHO-CHOP promoter luciferase reporter, tunicamycin-induced, luminescence;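 active = mean of three repeat readings of reporter signal inhibition above a set limit, cut at about 70% in these data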
Of the large screens only hits and unclear results are named; the others gave an inactive call (follow-up assays come after a bar, where shown).

O=C(COc1ccccc1)NCc1nnc2c3ccccc3c(-c3ccccc3)nn12	none
Cc1nc(SCC(=O)Nc2ccccc2)c2oc3ccccc3c2n1	CHOP inhibitor 96 (no result: Lipid droplet) | CHOP inh conf inactive
Nc1nnc(Cc2ccc(Cl)cc2Cl)s1	none
O=[N+]([O-])c1c(NCCCO)cc(Sc2nc3ccccc3s2)c2nonc12	CHOP inhibitor 109 (no result: Lipid droplet) | CHOP inh conf 71
C[C@H](NC(=O)c1[nH]cnc1C(=O)Nc1ccc(CNC(=O)OC(C)(C)C)cc1)C(=O)OC(C)(C)C	CHOP inhibitor 98 | CHOP inh conf 78
Cn1nc(-c2ccc(Cl)cc2)cc1NC(=O)Nc1ccccc1	none
COc1ccc2c(CC(=O)NNC(=O)c3ccc(O)cc3)coc2c1	none (no result: CHOP inhibitor, ANO1 block, Lipid droplet)
O=C1CCCCc2sc(Br)c([N+](=O)[O-])c2N1	CHOP inhibitor 105 | CHOP inh conf inactive
Cc1ccc2oc(-c3cccc(NC(=O)Cn4cnc5c(=O)n(C)c(=O)n(C)c54)c3)nc2c1	CHOP inhibitor 104, ANO1 block 100 (no result: ANO1 activ) | CHOP inh conf inactive
CC(=O)N1CCc2cc(S(=O)(=O)CCC(=O)NCCc3ccccc3)ccc21	none (no result: CHOP inhibitor)
COc1ccc(/C=c2\sc3nc(-c4ccccc4OC)nn3c2=O)c(OC)c1	CHOP inhibitor 102 | CHOP inh conf inactive
CCN1CCN(CCNC(=O)c2ccc(/C=C3/Sc4ccccc4N(Cc4cccc(Cl)c4)C3=O)cc2)CC1	none
Cc1nn(-c2ccccc2)c(Cl)c1CN(C(=O)CCl)c1ccc(Cl)cc1	CHOP inhibitor 109 (no result: UPR CHOP act, UPR XBP1 act) | CHOP inh conf 140
Clc1ccc2c(N/N=C/c3ccccc3Br)ccnc2c1	CHOP inhibitor 100 | CHOP inh conf 77
CCCNc1nc2c(c(=O)n(C)c(=O)n2C)n1CCc1ccccc1	none (no result: Lipid droplet)
COC(=O)CS(=O)(=O)c1nnc([C@H](Cc2ccccc2)NC(=O)OC(C)(C)C)o1	CHOP inhibitor 111 | CHOP inh conf 94
O=C(Nc1ccc(Cl)c(C(F)(F)F)c1)NC1CC2CCCC(C1)N2Cc1ccccc1 (stereo not given)	CHOP inhibitor 101, ANO1 block 100 (no result: ANO1 activ) | CHOP inh conf 98
C=CCOC(=O)C1=C(C)NC(SCC(=O)Nc2nccs2)=C(C#N)C1c1cccs1 (stereo not given)	CHOP inhibitor 99 (no result: Lipid droplet) | CHOP inh conf inactive
COc1cc(NC(=O)CSc2ncnc3c2cnn3Cc2ccccc2)cc(OC)c1	none
CCc1nn(C)c(N)c1C	none
COc1ccc(CCNC(=O)C/C(C)=N/NC(=O)c2cnccn2)cc1	none (no result: CHOP inhibitor)
Clc1ccc2ncc(-c3nnnn3-c3ccccc3)c(-c3ccccc3)c2c1	CHOP inhibitor 107 (no result: Lipid droplet) | CHOP inh conf inactive
CN(C)CCCNC(=O)C[C@H]1C[C@H](C(=O)N2CCOCC2)[C@@]2(C)c3[nH]c4cc(-c5ccco5)ccc4c3CCN2C1=O	none (no result: CHOP inhibitor, ANO1 block, ANO1 activ, Lipid droplet)
O=C(Nc1ccc(F)cc1)Nc1nnc(-c2ccco2)s1	CHOP inhibitor 96 | CHOP inh conf inactive
CCn1c(SCC(=O)c2c(N)n(C3CC3)c(=O)[nH]c2=O)nc2cc(S(N)(=O)=O)ccc21	none (no result: CHOP inhibitor, ANO1 block, Lipid droplet)
COc1ccc(OC)c2[nH]c(C(=O)N/N=C/c3ccccc3O)cc12	none (no result: CHOP inhibitor, Lipid droplet)
Cc1oc2cc(OC(C)C(=O)O)ccc2c(=O)c1Oc1ccccc1 (stereo not given)	none (no result: Lipid droplet)
NC(=O)c1c(NC(=O)Cn2cnc([N+](=O)[O-])n2)sc2c1CCCC2	none
CCOC(=O)c1sc(NC(=O)Nc2ccc(Cl)cc2)cc1C	CHOP inhibitor 108 | CHOP inh conf inactive
C[C@H]1CN(S(=O)(=O)c2c(F)cccc2F)CCN1S(=O)(=O)c1ccc2c(c1)OCCO2	none (no result: CHOP inhibitor, ANO1 block, Lipid droplet)
Cn1c(-c2ccccc2)c(C(=O)CCl)c2ccccc21	CHOP inhibitor 108 (no result: UPR CHOP act, UPR XBP1 act, ANO1 block) | CHOP inh conf inactive
COc1cc(C(C)=O)ccc1OCC(=O)Nc1ccc(C)c(S(=O)(=O)N2CCCCCC2)c1	none (no result: CHOP inhibitor, ANO1 block, Lipid droplet)
CC(NCCN(C)C)C1CCC2C3CCc4cc(O)ccc4C3CCC12C (stereo not given)	none (no result: UPR CHOP act, CHOP inhibitor, UPR XBP1 act, ANO1 block, Lipid droplet)
COc1ccc(C(=O)/C=C/C(=O)N(CC(=O)NC2CCCCC2)Cc2cccs2)c(O)c1	CHOP inhibitor 108 | CHOP inh conf 119

Compound activity: PubChem, several laboratories
